Data taken from ChEMBL document CHEMBL3085688, “Thiazole-aminopiperidine hybrid analogues: design and synthesis of novel Mycobacterium tuberculosis GyrB inhibitors” (Eur J Med Chem, 2013).
Converted amounts (≈) assume the structure as drawn. The source made the active and inactive calls. No cut-off for these calls is given here.

Experiments:
[1] = tested on: Mycobacterium tuberculosis; experiment: Antimycobacterial activity against Mycobacterium tuberculosis H37Rv after 7 days by MABA assay; type: functional; conditions: 168 h
How it was run: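 M. tuberculosis H37Rv in 7H9-S medium with OADC, adjusted to McFarland No. 1 and diluted 1:20 for inoculum. Drugs were diluted in 7H9-S at four-fold the highest final concentration, then serially two-fold diluted in plates alongside drug-free growth and sterile controls. Alamar blue microplate read-out.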

[2] = Cytotoxicity against mouse RAW264.7 cells at 50 uM after 72 hrs by MTT assay; type: cell-based; conditions: read-out: INH
How it was run: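 RAW 264.7 cells were exposed to compounds for 72 h. Viability was scored by cellular MTT conversion to formazan.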

[3] = target: DNA gyrase subunit B (Mycobacterium smegmatis, UniProt P0C559); experiment: Inhibition of Mycobacterium smegmatis GyrB ATPase activity expressed in Escherichia coli BL21 (DE3) after 2 hrs; set-up: species or system Mycolicibacterium smegmatis
DNA gyrase subunit B, sequence (P0C559 whole entry): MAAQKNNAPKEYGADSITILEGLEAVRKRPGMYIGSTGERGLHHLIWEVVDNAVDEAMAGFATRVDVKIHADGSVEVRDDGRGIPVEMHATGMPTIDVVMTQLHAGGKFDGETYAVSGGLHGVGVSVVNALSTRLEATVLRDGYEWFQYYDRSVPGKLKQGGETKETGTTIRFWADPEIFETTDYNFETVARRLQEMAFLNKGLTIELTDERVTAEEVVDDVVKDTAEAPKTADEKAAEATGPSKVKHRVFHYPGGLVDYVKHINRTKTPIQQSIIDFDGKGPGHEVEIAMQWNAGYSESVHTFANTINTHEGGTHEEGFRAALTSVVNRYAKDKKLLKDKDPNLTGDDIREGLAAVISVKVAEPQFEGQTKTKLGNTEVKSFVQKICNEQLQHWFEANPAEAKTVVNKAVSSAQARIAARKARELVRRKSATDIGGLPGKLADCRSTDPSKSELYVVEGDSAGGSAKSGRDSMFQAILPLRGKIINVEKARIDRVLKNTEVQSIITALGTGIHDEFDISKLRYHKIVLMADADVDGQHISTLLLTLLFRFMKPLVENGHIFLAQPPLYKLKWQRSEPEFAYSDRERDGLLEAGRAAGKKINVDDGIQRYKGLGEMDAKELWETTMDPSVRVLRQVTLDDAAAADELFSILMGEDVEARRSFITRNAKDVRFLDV

[4] = tested on: Staphylococcus aureus; experiment: Inhibition of Staphylococcus aureus GyrB
[5] = tested on: Escherichia coli; experiment: Inhibition of Escherichia coli DNA gyrase
[6] = target: DNA gyrase subunit A/DNA gyrase subunit B (Mycobacterium tuberculosis (strain ATCC 25618 / H37Rv), UniProt P9WG45+P9WG47); experiment: Inhibition of Mycobacterium tuberculosis DNA gyrase super coiling activity of relaxed pBR322 using ethidium bromide staining by agarose gel electrophoresis
DNA gyrase subunit A/DNA gyrase subunit B, sequence (P9WG45 whole entry): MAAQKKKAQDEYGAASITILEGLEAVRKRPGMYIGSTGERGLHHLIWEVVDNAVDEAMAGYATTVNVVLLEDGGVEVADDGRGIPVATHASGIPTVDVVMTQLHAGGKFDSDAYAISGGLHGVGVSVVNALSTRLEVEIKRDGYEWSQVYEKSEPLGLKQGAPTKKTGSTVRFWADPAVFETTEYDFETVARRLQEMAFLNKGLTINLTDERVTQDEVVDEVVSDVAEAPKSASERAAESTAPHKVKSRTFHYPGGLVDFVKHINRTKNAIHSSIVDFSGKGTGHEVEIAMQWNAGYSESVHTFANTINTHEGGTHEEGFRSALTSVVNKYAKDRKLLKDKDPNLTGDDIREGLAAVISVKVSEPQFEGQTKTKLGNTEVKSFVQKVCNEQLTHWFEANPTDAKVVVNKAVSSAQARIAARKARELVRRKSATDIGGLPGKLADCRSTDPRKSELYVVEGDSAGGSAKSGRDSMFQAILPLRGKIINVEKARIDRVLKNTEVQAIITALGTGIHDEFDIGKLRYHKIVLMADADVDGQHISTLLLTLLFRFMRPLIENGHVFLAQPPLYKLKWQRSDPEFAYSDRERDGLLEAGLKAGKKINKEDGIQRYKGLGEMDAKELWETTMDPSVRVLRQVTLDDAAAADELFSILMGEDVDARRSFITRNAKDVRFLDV
DNA gyrase subunit A/DNA gyrase subunit B, sequence (P9WG47 whole entry): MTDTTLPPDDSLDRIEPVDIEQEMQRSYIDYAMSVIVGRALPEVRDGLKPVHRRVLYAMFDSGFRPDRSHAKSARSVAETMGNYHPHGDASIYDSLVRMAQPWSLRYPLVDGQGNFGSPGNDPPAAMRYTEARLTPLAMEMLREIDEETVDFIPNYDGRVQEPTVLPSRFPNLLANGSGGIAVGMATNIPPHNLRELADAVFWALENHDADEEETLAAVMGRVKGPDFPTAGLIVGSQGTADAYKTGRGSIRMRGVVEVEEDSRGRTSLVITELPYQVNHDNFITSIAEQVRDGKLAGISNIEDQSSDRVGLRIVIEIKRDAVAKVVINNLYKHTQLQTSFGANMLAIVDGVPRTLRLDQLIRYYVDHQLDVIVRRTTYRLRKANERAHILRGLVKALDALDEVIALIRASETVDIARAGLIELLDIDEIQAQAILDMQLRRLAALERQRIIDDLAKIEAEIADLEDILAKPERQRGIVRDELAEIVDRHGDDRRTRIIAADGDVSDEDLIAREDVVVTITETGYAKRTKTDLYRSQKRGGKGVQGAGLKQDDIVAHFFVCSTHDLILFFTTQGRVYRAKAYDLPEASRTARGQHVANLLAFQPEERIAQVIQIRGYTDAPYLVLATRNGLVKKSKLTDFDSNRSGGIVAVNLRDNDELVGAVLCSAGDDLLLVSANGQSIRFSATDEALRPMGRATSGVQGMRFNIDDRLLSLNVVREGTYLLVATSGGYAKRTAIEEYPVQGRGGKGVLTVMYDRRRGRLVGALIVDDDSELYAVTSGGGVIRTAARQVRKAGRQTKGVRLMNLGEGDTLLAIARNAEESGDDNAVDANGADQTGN

Compound: CCOC(=O)c1sc(-c2ccccc2)nc1N1CCC(NCc2ccccc2)CC1
- MIC [1]: 119 µM (≈ 50 µg/mL)
- cytotoxicity at 72 h, 50 µM [2]: 11.7%

Compound: CCOC(=O)c1sc(-c2ccncc2)nc1N1CCC(NCc2cccc(C(F)(F)F)c2)CC1
- MIC [1]: 51 µM (≈ 25 µg/mL)
- cytotoxicity at 72 h, 50 µM [2]: 14.3%

Compound: CCOC(=O)c1sc(-c2ccccn2)nc1N1CCC(NCc2cccc(C(F)(F)F)c2)CC1
- IC50 [3]: 29.1 µM
- MIC [1]: 25.5 µM (≈ 12.5 µg/mL)
- inhibition [4]: inactive
- cytotoxicity at 72 h, 50 µM [2]: 19.2%

Compound: CCOC(=O)c1sc(-c2ccncc2)nc1N1CCC(NCc2ccc(F)cc2)CC1
- MIC [1]: 56.8 µM (≈ 25 µg/mL)
- cytotoxicity at 72 h, 50 µM [2]: 17.4%

Compound: CCOC(=O)c1sc(-c2ccccc2)nc1N1CCC(NCc2ccc(OCc3ccccc3)cc2)CC1
- MIC [1]: 47.4 µM (≈ 25 µg/mL)
- cytotoxicity at 72 h, 50 µM [2]: 18.4%

Compound: CCOC(=O)c1sc(-c2ccncc2)nc1N1CCC(NCc2ccc(OCc3ccccc3)cc2)CC1
- MIC [1]: 47.3 µM (≈ 25 µg/mL)
- cytotoxicity at 72 h, 50 µM [2]: 8.04%

Compound: CCOC(=O)c1sc(-c2ccccn2)nc1N1CCC(NCc2ccc(Cl)c(Cl)c2)CC1
- MIC [1]: > 102 µM
- cytotoxicity at 72 h, 50 µM [2]: 30.1%

Compound: CCOC(=O)c1sc(-c2ccccc2)nc1N1CCC(NCc2ccc(Cl)c(Cl)c2)CC1
- MIC [1]: > 102 µM
- cytotoxicity at 72 h, 50 µM [2]: 18.1%

Compound: CO[C@@H]1[C@@H](OC(N)=O)[C@@H](O)[C@H](Oc2ccc3c(O)c(NC(=O)c4ccc(O)c(CC=C(C)C)c4)c(=O)oc3c2C)OC1(C)C [NOVOBIOCIN]
- MIC [1]: > 200 µM
- inhibition [4]: inactive
- inhibition [5]: inactive

Compound: CCOC(=O)c1sc(-c2ccccc2)nc1N1CCC(NCc2ccc(OC)cc2)CC1
- MIC [1]: > 111 µM
- cytotoxicity at 72 h, 50 µM [2]: 8.4%

Compound: CCOC(=O)c1sc(-c2ccccc2)nc1N1CCC(NCc2cccc(C(F)(F)F)c2)CC1
- IC50 [3]: 26.9 µM
- MIC [1]: 102 µM (≈ 50 µg/mL)
- inhibition [4]: inactive
- cytotoxicity at 72 h, 50 µM [2]: 28.1%

Compound: CCOC(=O)c1sc(-c2ccccn2)nc1N1CCC(NCc2ccc(Cl)cc2Cl)CC1
- MIC [1]: 50.9 µM (≈ 25 µg/mL)
- cytotoxicity at 72 h, 50 µM [2]: 18.6%

Compound: CCOC(=O)c1sc(-c2ccncc2)nc1N1CCC(NCc2ccc(C(F)(F)F)cc2)CC1
- MIC [1]: 102 µM (≈ 50 µg/mL)
- cytotoxicity at 72 h, 50 µM [2]: 18.1%

Compound: CCOC(=O)c1sc(-c2ccccc2)nc1N1CCC(NCc2ccc(F)cc2)CC1
- IC50 [6]: 27.1 µM
- IC50 [3]: 24 µM
- MIC [1]: 28.4 µM (≈ 12.5 µg/mL)
- inhibition [4]: inactive
- cytotoxicity at 72 h, 50 µM [2]: 6.23%
- inhibition [5]: inactive

Compound: CCOC(=O)c1sc(-c2ccncc2)nc1N1CCC(NCc2ccc(Cl)c(Cl)c2)CC1
- MIC [1]: 102 µM (≈ 50 µg/mL)
- cytotoxicity at 72 h, 50 µM [2]: 32.2%

Compound: CCOC(=O)c1sc(-c2ccncc2)nc1N1CCC(NCc2ccc(Cl)cc2Cl)CC1
- IC50 [3]: 27.1 µM
- MIC [1]: 25.4 µM (≈ 12.5 µg/mL)
- inhibition [4]: inactive
- cytotoxicity at 72 h, 50 µM [2]: 18.4%

Compound: CCOC(=O)c1sc(-c2ccncc2)nc1N1CCC(NCc2ccccc2)CC1
- MIC [1]: 59.2 µM (≈ 25 µg/mL)
- cytotoxicity at 72 h, 50 µM [2]: 10.8%

Compound: CCOC(=O)c1sc(-c2ccccn2)nc1N1CCC(NCc2ccc(C(F)(F)F)cc2)CC1
- MIC [1]: 51 µM (≈ 25 µg/mL)
- cytotoxicity at 72 h, 50 µM [2]: 14.6%

Compound: CCOC(=O)c1sc(-c2ccccn2)nc1N1CCC(NCc2ccccc2)CC1
- MIC [1]: 59.2 µM (≈ 25 µg/mL)
- cytotoxicity at 72 h, 50 µM [2]: 14.6%

Compound: CCOC(=O)c1sc(-c2ccncc2)nc1N1CCC(NCc2ccc(OC)cc2)CC1
- MIC [1]: 110 µM (≈ 50 µg/mL)
- cytotoxicity at 72 h, 50 µM [2]: 16.1%

Compound: CCOC(=O)c1sc(-c2ccccn2)nc1N1CCC(NCc2ccc(F)cc2)CC1
- MIC [1]: 28.4 µM (≈ 12.5 µg/mL)
- cytotoxicity at 72 h, 50 µM [2]: 12.6%

Compound: CCOC(=O)c1sc(-c2ccccn2)nc1N1CCC(NCc2ccc(OCc3ccccc3)cc2)CC1
- MIC [1]: 47.3 µM (≈ 25 µg/mL)
- cytotoxicity at 72 h, 50 µM [2]: 12.8%

Compound: CCOC(=O)c1sc(-c2ccccn2)nc1N1CCC(NCc2ccc(OC)cc2)CC1
- MIC [1]: 55.2 µM (≈ 25 µg/mL)
- cytotoxicity at 72 h, 50 µM [2]: 4.62%

Compound: CCOC(=O)c1sc(-c2ccccc2)nc1N1CCC(NCc2ccc(Cl)cc2Cl)CC1
- MIC [1]: 51 µM (≈ 25 µg/mL)
- cytotoxicity at 72 h, 50 µM [2]: 9.43%

Compound: CCOC(=O)c1sc(-c2ccccc2)nc1N1CCC(NCc2ccc(C(F)(F)F)cc2)CC1
- MIC [1]: 102 µM (≈ 50 µg/mL)
- cytotoxicity at 72 h, 50 µM [2]: 22.7%
